# How the values were obtained:
# [1] = target: T1, Coagulation factor VII/tissue factor (Homo sapiens) (UniProt P08709+P13726); assay: Selectivity for fVIIa/TF complex over fXa; format: protein-complex assay
# In short: (§1)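 Ki ratios; fXa and thrombin assays pH 7.4, fVIIa assay with 7 nM fVIIa, 11 nM relipidated tissue factor, 5 mM CaCl2 and substrate CH3SO2-D-CHA-But-Arg-pNA.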
# Coagulation factor VII = target: T2, Coagulation factor VII (Homo sapiens, UniProt P08709); assay: Binding affinity to F7a/TF complex; format: protein-complex assay
# T2 sequence (P08709 whole entry): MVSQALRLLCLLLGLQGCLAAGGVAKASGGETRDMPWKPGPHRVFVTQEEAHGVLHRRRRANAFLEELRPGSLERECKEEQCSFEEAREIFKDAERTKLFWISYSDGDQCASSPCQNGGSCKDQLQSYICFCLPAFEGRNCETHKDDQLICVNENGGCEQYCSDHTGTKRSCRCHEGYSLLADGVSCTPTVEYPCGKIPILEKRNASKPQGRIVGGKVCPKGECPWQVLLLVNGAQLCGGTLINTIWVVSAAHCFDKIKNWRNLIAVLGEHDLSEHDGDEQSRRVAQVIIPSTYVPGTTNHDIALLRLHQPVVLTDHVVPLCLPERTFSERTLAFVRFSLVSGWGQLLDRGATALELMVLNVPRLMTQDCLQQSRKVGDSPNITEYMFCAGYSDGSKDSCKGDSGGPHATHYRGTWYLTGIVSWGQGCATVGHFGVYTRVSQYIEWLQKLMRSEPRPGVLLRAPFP
# [2] = target: T1, Coagulation factor VII/tissue factor (Homo sapiens); assay: Selectivity for fVIIa/TF complex over fIIa; format: protein-complex assay; in short: as §1
# [3] = target: T1, Coagulation factor VII/tissue factor (Homo sapiens); assay: Anticoagulant potency in human plasma as measured by prothrombin time; format: functional, cell-free
# In short: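 Clotting assay in human plasma on a coagulation analyzer run per manufacturer's instructions; concentration doubling prothrombin time reported.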
# Baboon [4] = assay: Inhibition of platelet deposition in baboon at 0.1 mg/kg, iv 1 hr post dose relative to control; format: functional; settings: Papio, in Papio anubis
# In short: (§2)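 Conscious non-anticoagulated baboons with chronic femoral arterio-venous shunt; single IV bolus, thrombogenic device inserted 5 min post dose. Device: 2 cm ePTFE graft (4 mm id) filled with relipidated tissue factor, flow 100 mL/min (shear 265/s), 60 min. Platelets: 111-In-labeled autologous, gamma camera every 5 min; fibrin: 125-I fibrinogen, graft counted after 30 days decay; PT monitored throughout; reduction vs saline control.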
# CYP3A4 = CYP3A4 (Homo sapiens, UniProt P08684); assay: Inhibition of CYP3A4 at 10 uM; format: ADME
# Chain of CYP3A4 (P08684 whole entry): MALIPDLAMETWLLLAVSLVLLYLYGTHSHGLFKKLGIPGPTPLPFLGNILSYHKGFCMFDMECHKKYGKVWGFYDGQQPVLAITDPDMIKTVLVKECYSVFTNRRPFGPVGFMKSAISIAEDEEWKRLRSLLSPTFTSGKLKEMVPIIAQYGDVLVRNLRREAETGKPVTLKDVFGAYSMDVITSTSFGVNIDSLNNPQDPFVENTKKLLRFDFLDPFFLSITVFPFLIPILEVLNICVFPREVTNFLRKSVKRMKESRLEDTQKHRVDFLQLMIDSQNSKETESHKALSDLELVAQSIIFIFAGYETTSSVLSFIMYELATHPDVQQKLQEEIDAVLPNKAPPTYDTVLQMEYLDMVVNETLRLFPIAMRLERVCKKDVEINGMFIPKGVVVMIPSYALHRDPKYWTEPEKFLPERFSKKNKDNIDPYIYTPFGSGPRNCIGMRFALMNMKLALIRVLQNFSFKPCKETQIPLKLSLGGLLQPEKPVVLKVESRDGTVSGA
# In short: (§3)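 Five cytochrome P450 isozymes tested at 10 µM; percent inhibition.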
# [5] = Plasma clearance in iv dosed baboon; format: ADME, organism-based, Papio
# In short: (§4)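 Single IV dose to female C57BL/6 mice or male Sprague–Dawley rats, NZW rabbits, Beagle dogs, or baboons; plasma concentrations measured by LC/MS/MS.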
# Baboon [6] = assay: Inhibition of fibrin deposition in baboon at 0.1 mg/kg, iv 1 hr post dose relative to control; format: functional; settings: Papio, in Papio anubis; in short: as §2
# CYP1A2 = target: T3, CYP1A2 (Homo sapiens, UniProt P05177); assay: Inhibition of CYP1A2 at 10 uM; format: ADME; in short: as §3
# T3 sequence (P05177 whole entry): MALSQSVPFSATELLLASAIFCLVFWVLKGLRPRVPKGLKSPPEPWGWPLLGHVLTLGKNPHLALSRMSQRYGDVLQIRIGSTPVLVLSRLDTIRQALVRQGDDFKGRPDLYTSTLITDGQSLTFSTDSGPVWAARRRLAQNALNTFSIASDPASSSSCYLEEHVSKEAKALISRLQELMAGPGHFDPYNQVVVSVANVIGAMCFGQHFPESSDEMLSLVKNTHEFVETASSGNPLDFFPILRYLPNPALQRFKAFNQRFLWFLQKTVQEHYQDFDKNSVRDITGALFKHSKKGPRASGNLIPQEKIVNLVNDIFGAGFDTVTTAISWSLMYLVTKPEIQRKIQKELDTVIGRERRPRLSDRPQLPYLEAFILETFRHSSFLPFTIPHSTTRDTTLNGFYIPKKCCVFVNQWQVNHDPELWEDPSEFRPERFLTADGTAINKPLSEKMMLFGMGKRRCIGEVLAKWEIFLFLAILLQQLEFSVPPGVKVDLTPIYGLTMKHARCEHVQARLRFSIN
# Baboon [7] = assay: Inhibition of fibrin deposition in baboon at 0.03 mg/kg, iv 1 hr post dose relative to control; format: functional; settings: Papio, in Papio anubis; in short: as §2
# [8] = Mean residence time in iv dosed C57BL/6 mice; format: ADME, organism-based; settings: C57BL/6, mouse, in vivo; in short: as §4
# [9] = target: T1, Coagulation factor VII/tissue factor (Homo sapiens); assay: Anticoagulant potency in baboon as measured by prothrombin time at 0.5 mg/kg, iv 1 hr post dose; format: functional, organism-based; set-up: dose 0.5 mg/kg; settings: Papio, target entry is the homologue from another species; in short: as §2
# Oryctolagus cuniculus = assay: Volume of distribution in iv dosed New Zealand White rabbit; format: ADME, organism-based; settings: in vivo; in short: as §4
# [10] = Mean residence time in iv dosed baboon; format: ADME, organism-based, Papio; settings: in vivo; in short: as §4
# Baboon [11] = assay: Inhibition of fibrin deposition in baboon at 0.5 mg/kg, iv 1 hr post dose relative to control; format: functional; settings: Papio, in Papio anubis; in short: as §2
# [12] = target: T1, Coagulation factor VII/tissue factor (Homo sapiens); assay: Anticoagulant potency in human plasma as measured by activated partial thromboplastin time
# Baboon [13] = assay: Effect on reduction of platelet deposition in iv dosed baboon after 60 mins; format: functional, organism-based; settings: Papio, 1 h
# In short: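 Sigmoid Emax model fitted to dose (mg/kg) versus percent inhibition of platelet deposition relative to control at 60 min post IV bolus in the baboon A-V shunt model; ED50 is the dose producing 50% of maximum effect.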
# Baboon [14] = assay: Inhibition of platelet deposition in baboon at 0.03 mg/kg, iv 1 hr post dose relative to control; format: functional; settings: Papio, in Papio anubis; in short: as §2
# [15] = Plasma clearance in iv dosed Sprague-Dawley rat; format: ADME, organism-based; in short: as §4
# [16] = Mean residence time in iv dosed Beagle dog; format: ADME, organism-based, Canis lupus familiaris; settings: in vivo; in short: as §4
# [17] = Mean residence time in iv dosed New Zealand White rabbit; format: ADME, organism-based, Oryctolagus cuniculus; settings: in vivo; in short: as §4
# Baboon [18] = assay: Inhibition of platelet deposition in baboon at 0.5 mg/kg, iv 1 hr post dose relative to control; format: functional; settings: Papio, in Papio anubis; in short: as §2
# [19] = Mean residence time in iv dosed Sprague-Dawley rat; format: ADME, organism-based; settings: in vivo; in short: as §4
# CYP2C9 = CYP2C9 (Homo sapiens, UniProt P11712); assay: Inhibition of CYP2C9 at 10 uM; format: ADME; in short: as §3
# Chain of CYP2C9 (P11712 whole entry): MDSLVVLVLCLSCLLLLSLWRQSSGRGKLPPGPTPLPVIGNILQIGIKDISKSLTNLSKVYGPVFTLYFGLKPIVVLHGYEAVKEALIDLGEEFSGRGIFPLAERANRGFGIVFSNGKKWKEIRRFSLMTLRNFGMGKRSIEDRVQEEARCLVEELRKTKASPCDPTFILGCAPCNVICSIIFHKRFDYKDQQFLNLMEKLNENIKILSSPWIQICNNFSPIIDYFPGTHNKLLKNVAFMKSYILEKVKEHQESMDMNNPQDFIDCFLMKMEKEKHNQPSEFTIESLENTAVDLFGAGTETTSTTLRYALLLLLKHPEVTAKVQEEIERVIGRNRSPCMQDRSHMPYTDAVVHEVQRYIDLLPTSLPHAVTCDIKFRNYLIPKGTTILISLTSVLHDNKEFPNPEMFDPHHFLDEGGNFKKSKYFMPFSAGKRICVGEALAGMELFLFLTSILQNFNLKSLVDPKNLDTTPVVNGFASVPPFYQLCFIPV
# Baboon [20] = assay: Volume of distribution in iv dosed baboon; format: ADME, organism-based, Papio; settings: in vivo; in short: as §4
# [21] = target: T1, Coagulation factor VII/tissue factor (Homo sapiens); assay: Anticoagulant potency in baboon as measured by prothrombin time at 0.1 mg/kg, iv 1 hr post dose; format: functional, organism-based; set-up: dose 0.1 mg/kg; settings: Papio, target entry is the homologue from another species; in short: as §2
# CYP2C19 = CYP2C19 (Homo sapiens, UniProt P33261); assay: Inhibition of CYP2C19 at 10 uM; format: ADME; in short: as §3
# Chain of CYP2C19 (P33261 whole entry): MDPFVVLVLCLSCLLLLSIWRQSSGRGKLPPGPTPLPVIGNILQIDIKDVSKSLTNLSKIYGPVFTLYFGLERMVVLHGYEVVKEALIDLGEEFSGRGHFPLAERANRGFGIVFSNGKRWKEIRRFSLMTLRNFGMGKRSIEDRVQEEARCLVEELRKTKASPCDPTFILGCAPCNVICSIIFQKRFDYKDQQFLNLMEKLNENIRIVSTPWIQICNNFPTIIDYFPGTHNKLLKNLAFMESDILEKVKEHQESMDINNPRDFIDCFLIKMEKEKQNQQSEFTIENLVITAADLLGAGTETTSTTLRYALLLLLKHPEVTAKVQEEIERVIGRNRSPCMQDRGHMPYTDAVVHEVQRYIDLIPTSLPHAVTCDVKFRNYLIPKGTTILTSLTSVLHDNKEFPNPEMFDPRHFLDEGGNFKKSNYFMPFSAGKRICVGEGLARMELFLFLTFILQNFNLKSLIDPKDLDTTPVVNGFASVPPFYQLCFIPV
# Mus musculus = assay: Volume of distribution in iv dosed C57BL/6 mice; format: ADME, organism-based; settings: in vivo; in short: as §4
# [22] = target: T1, Coagulation factor VII/tissue factor (Homo sapiens); assay: Ratio of prothrombin time in baboon over prothrombin time in human
# [23] = Plasma clearance in iv dosed New Zealand White rabbit; format: ADME, organism-based, Oryctolagus cuniculus; in short: as §4
# [24] = Plasma clearance in iv dosed Beagle dog; format: ADME, organism-based, Canis lupus familiaris; in short: as §4
# CYP2D6 = CYP2D6 (Homo sapiens, UniProt P10635); assay: Inhibition of CYP2D6 at 10 uM; format: ADME; in short: as §3
# Chain of CYP2D6 (P10635 whole entry): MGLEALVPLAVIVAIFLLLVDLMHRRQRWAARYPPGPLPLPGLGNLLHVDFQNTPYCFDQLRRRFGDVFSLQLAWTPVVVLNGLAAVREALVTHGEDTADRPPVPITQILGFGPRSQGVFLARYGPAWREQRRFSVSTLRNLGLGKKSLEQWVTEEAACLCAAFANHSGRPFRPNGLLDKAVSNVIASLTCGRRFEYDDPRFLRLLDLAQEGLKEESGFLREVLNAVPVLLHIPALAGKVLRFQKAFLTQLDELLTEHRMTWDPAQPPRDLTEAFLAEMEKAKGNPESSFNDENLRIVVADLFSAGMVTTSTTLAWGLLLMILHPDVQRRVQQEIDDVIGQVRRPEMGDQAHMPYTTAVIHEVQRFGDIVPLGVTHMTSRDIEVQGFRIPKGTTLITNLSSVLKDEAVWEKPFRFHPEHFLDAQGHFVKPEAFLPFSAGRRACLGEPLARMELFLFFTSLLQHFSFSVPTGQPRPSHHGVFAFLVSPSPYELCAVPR
# [25] = target: T1, Coagulation factor VII/tissue factor (Homo sapiens); assay: Anticoagulant potency in baboon as measured by prothrombin time at 0.03 mg/kg, iv 1 hr post dose; format: functional, organism-based; set-up: dose 0.03 mg/kg; settings: Papio, target entry is the homologue from another species; in short: as §2
# Rattus norvegicus = assay: Volume of distribution in iv dosed Sprague-Dawley rat; format: ADME, organism-based; settings: in vivo; in short: as §4
# Canis familiaris = assay: Volume of distribution in iv dosed Beagle dog; format: ADME, organism-based, Canis lupus familiaris; settings: in vivo; in short: as §4
# [26] = Plasma clearance in iv dosed C57BL/6 mice; format: ADME, organism-based; settings: C57BL/6, mouse; in short: as §4
structure (smiles),measurement,setting,value
N=C(N)c1ccc2[nH]c(-c3cc(C(CC(=O)O)C(=O)O)cc(-c4cc(NC(N)=O)ccc4O)c3O)nc2c1 (configuration not stated),Ratio Ki,[1],270
same,Ki,Coagulation factor VII,44 nM
same,Ratio Ki,[2],3400
same,2PT,[3],4.9 µM
N=C(N)c1ccc2[nH]c(-c3cc(C(CC(=O)O)C(=O)O)cc(-c4cc(C(N)=O)ccc4O)c3O)nc2c1 (configuration not stated),Ratio Ki,[1],1100
same,Ki,Coagulation factor VII,14 nM
same,Ratio Ki,[2],10700
same,2PT,[3],3.6 µM
N=C(N)c1ccc2[nH]c(-c3cc(C(CC(=O)O)C(=O)O)cc(-c4cc(CN)ccc4O)c3O)nc2c1 (configuration not stated),Ratio Ki,[1],510
same,Ki,Coagulation factor VII,35 nM
same,Ratio Ki,[2],4200
same,2PT,[3],2.9 µM
N=C(N)c1ccc2[nH]c(-c3cc(C(CC(=O)O)C(=O)O)cc(-c4cc(F)ccc4O)c3O)nc2c1 (configuration not stated),Ratio Ki,[1],1800
same,Ratio Ki,[2],55500
same,2PT,[3],10.2 µM
N=C(N)c1ccc2[nH]c(-c3cc(C(CC(=O)O)C(=O)O)cc(-c4cc(CNC(N)=O)ccc4O)c3O)nc2c1 (configuration not stated),inhibition in vivo at 0.1 mg/kg,Baboon [4],61%
same,inhibition at 10 µM,CYP3A4,< 40%
same,clearance,[5],26.5 mL/min
same,inhibition in vivo at 0.1 mg/kg,Baboon [6],64%
same,inhibition at 10 µM,CYP1A2,< 40%
same,inhibition in vivo at 0.03 mg/kg,Baboon [7],20%
same,MRT,[8],0.392 h
same,PT,[9],11.6 s
same,Vdss,Oryctolagus cuniculus,1080 mL
same,MRT,[10],3.87 h
same,inhibition in vivo at 0.5 mg/kg,Baboon [11],86%
same,2aPTT,[12],0.8 µM
same,EC50,Baboon [13],170 nM
same,ED50,"Baboon [13]; in Papio anubis, iv",0.06 mg/kg
same,Emax,"Baboon [13]; in Papio anubis, iv",99%
same,inhibition in vivo at 0.03 mg/kg,Baboon [14],14%
same,clearance,[15],0.81 mL/min
same,Ratio Ki,[1],3600
same,MRT,[16],3.73 h
same,MRT,[17],3.03 h
same,inhibition in vivo at 0.5 mg/kg,Baboon [18],87%
same,MRT,[19],1.15 h
same,inhibition at 10 µM,CYP2C9,< 40%
same,Vdss,Baboon [20],5854 mL
same,PT,[21],11.3 s
same,Ratio Ki,[2],> 100000
same,inhibition at 10 µM,CYP2C19,< 40%
same,Vdss,Mus musculus,2.43 mL
same,Ratio,[22],1.05
same,clearance,[23],6.1 mL/min
same,clearance,[24],30.5 mL/min
same,inhibition at 10 µM,CYP2D6,< 40%
same,PT,[25],11.3 s
same,Vdss,Rattus norvegicus,55.2 mL
same,Vdss,Canis familiaris,6750 mL
same,clearance,[26],0.103 mL/min
N=C(N)c1ccc2[nH]c(-c3cc(C(CC(=O)O)C(=O)O)cc(-c4cc(C(=O)O)ccc4O)c3O)nc2c1 (configuration not stated),Ratio Ki,[1],300
same,Ki,Coagulation factor VII,43 nM
same,Ratio Ki,[2],3500
same,2PT,[3],8.2 µM
N=C(N)c1ccc2[nH]c(-c3cc(C(CC(=O)O)C(=O)O)cc(-c4cc(CC(=O)O)ccc4O)c3O)nc2c1 (configuration not stated),Ratio Ki,[1],125
same,Ratio Ki,[2],12500
same,2PT,[3],6.2 µM
N=C(N)c1ccc2nc(-c3cc(C(CC(=O)O)C(=O)O)cc(-c4cc(CC(N)=O)ccc4O)c3O)[nH]c2c1 (configuration not stated),Ki,Coagulation factor VII,12 nM
N=C(N)c1ccc2[nH]c(-c3cc(C(CC(=O)O)C(=O)O)cc(-c4cc(CC(N)=O)ccc4O)c3O)nc2c1 (configuration not stated),Ratio Ki,[1],280
same,Ratio Ki,[2],12500
same,2PT,[3],6.4 µM
N=C(N)c1ccc2nc(-c3cc(C(CC(=O)O)C(=O)O)cc(-c4cc(CC(=O)O)ccc4O)c3O)[nH]c2c1 (configuration not stated),Ki,Coagulation factor VII,12 nM
N=C(N)c1ccc2[nH]c(-c3cc(C(CC(=O)O)C(=O)O)cc(-c4cc(CCC(=O)O)ccc4O)c3O)nc2c1 (configuration not stated),Ratio Ki,[1],350
same,Ki,Coagulation factor VII,13 nM
same,Ratio Ki,[2],11500
same,2PT,[3],5.4 µM

# — ChEMBL document CHEMBL1146111, “Factor VIIa inhibitors: chemical optimization, preclinical pharmacokinetics, pharmacodynamics, and efficacy in an arterial baboon thrombosis model” (Bioorg Med Chem Lett, 2006)
